Results of several laboratories.
Protocols differ between the studies behind these lines. Values after ≈ are worked out from the molar mass of the structure shown.

Compound	target or system	test	test system	conditions	measurement	value
Cc1ccc(Nc2cnnc3cc(-c4cnc(N5CCCN(C)CC5)nc4)ccc23)cn1	Trypanosoma cruzi	parasite growth	C2C12	intracellular, amastigote	EC50	> 10 µM
COc1ccc(NC(=O)NCc2cn(Cc3ccc(Br)cc3)nn2)cc1	Huh-7	cell growth or viability, CCK-8	–	50 µM, 72 h	viability	86%
O=C(NCc1cn(Cc2ccc(Br)cc2)nn1)Nc1ccccc1Br	Huh-7	cell growth or viability, CCK-8	–	50 µM, 72 h	viability	72.9%
COc1ccc(Nc2cnnc3ccc(-c4ccc(N5CCN(C)CC5)cc4)cc23)nc1	Trypanosoma cruzi	parasite growth	C2C12	intracellular, amastigote	EC50	1.7 µM
O=C(Cn1ccnc1[N+](=O)[O-])NCc1ccccc1	Trypanosoma cruzi	parasite growth	–	24 h, trypomastigote	IC50	1.04 µg/mL
COc1ccc(NC(=O)Nc2cccc(-c3cn(Cc4ccc(C)cc4)nn3)c2)cc1	Huh-7	cell growth or viability, CCK-8	–	72 h	IC50	19.3 µM
COc1ccc(Nc2cnnc3ccc(-c4ccc(N5CCN(C)CC5)cc4)cc23)cc1Cl	Trypanosoma cruzi	parasite growth	C2C12	intracellular, amastigote	EC50	2.4 µM
O=C(Nc1cccc(-c2cn(Cc3ccc(Cl)cc3)nn2)c1)Nc1ccccc1Br	Huh-7	cell growth or viability, CCK-8	–	50 µM, 48 h	viability	53.1%
COc1ccc(NC(=O)Nc2ccc(-c3cn(Cc4cccc(Cl)c4)nn3)cc2)cc1	Huh-7	cell growth or viability, CCK-8	–	72 h	IC50	> 50 µM
O=C(NCc1cn(Cc2ccc(Cl)cc2)nn1)Nc1ccc(Cl)cc1	Huh-7	cell growth or viability, CCK-8	–	50 µM, 48 h	viability	65.7%
COc1ccc(Nc2cnnc3cc(-c4cnc(N5CCCN(C)CC5)nc4)ccc23)nc1	Trypanosoma cruzi	parasite growth	C2C12	intracellular, amastigote	EC50	7.5 µM
COc1ccc(NC(=O)Nc2cccc(-c3cn(Cc4cccc(Cl)c4)nn3)c2)cc1	Huh-7	cell growth or viability, CCK-8	–	50 µM, 72 h	viability	10.8%
O=C(Nc1ccc(-c2cn(Cc3ccc(Cl)cc3)nn2)cc1)Nc1ccccc1Br	Huh-7	cell growth or viability, CCK-8	–	50 µM, 48 h	viability	80.2%
COc1ccc(NC(=O)Nc2ccc(-c3cn(Cc4ccc(Br)cc4)nn3)cc2)cc1	Huh-7	cell growth or viability, CCK-8	–	50 µM, 72 h	viability	91.2%
CN1CCN(c2ncc(-c3ccc4c(Nc5ncccn5)cnnc4c3)cn2)CC1	Trypanosoma cruzi	parasite growth	C2C12	intracellular, amastigote	EC50	> 10 µM
O=C(Nc1cccc(-c2cn(Cc3ccc(Br)cc3)nn2)c1)Nc1ccccc1Br	Huh-7	cell growth or viability, CCK-8	–	50 µM, 72 h	viability	10.8%
Cc1ccccc1Cn1cc(-c2cccc(NC(=O)Nc3ccc(F)cc3)c2)nn1	Huh-7	cell growth or viability, CCK-8	–	50 µM, 72 h	viability	12.5%
COc1ccc(Nc2cnnc3ccc(-c4cnc(N5CCCN(C)CC5)nc4)cc23)cc1Cl	Trypanosoma cruzi	parasite growth	C2C12	intracellular, amastigote	EC50	0.93 µM
Cc1ccc(C(C)C)c(OC2=C(Cl)C(=O)c3ccccc3C2=O)c1	Alternaria alternata	microbial growth, broth dilution	–	–	MIC	12 µg/mL (≈ 35.2 µM)
O=C(NCc1cn(Cc2ccc(Cl)cc2)nn1)Nc1ccccc1Br	Huh-7	cell growth or viability, CCK-8	–	50 µM, 72 h	viability	65.6%
COc1ccc(NC(=O)Nc2cccc(-c3cn(Cc4ccc(Cl)cc4)nn3)c2)cc1	Huh-7	cell growth or viability, CCK-8	–	72 h	IC50	15.5 µM
O=C(Nc1ccc(Cl)cc1)Nc1cccc(-c2cn(Cc3cccc(Cl)c3)nn2)c1	Huh-7	cell growth or viability, CCK-8	–	50 µM, 72 h	viability	15%
CN1CCN(c2ccc(-c3ccc4nncc(Nc5ncccn5)c4c3)cc2)CC1	Trypanosoma cruzi	parasite growth	C2C12	intracellular, amastigote	EC50	7.9 µM
